The species entered for experiment [1] is Oryctolagus cuniculus. Briefly: Agonist, ''ANG II-like'' activity was measured in the in vitro rabbit aorta strip assay; + = mixed agonist-antagonist effects seen above 100n g/mL. The class given is functional. The method in brief:
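Isolated rabbit aorta strip (method of Rioux et al.); contractile agonist activity expressed as percent of the response to ANG II.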

For experiment [2], the species on record is Oryctolagus cuniculus. Briefly: Antagonist activity pA2, was measured in the in vitro rabbit aorta strip assay; + = mixed agonist-antagonist effects seen above 100n g/mL. The experiment is classed as functional. Summed up:
(§1)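 Isolated rabbit aorta strip (method of Rioux et al.); pA2 against the ANG II dose-response curve, determined at low antagonist doses within the competitive-inhibition range.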

For experiment [3], the species on record is Rattus norvegicus. The experiment in a line: Antagonist activity pA2, was measured in the in vitro rat uterus strip assay. The class given is functional. Particulars: read-out: pA2 (converted).
Experiment [4] relates to Rattus norvegicus. Briefly: Residual ANG II-like antagonist activity, ID50 was measured in vivo, in the rat blood pressure assay. The class given is functional.
For experiment [5], the system named is Angiotensin II receptor (Oryctolagus cuniculus). The experiment in a line: Angiotensin II-like agonist activity, measured in the in vitro rabbit aorta strip assay.
Experiment [6] addresses Angiotensin II receptor (Rattus norvegicus) (UniProt P29089+P25095+P35351). The experiment in a line: In vivo blood pressure increase produced by a 1 ug bolus i.v. The class given is functional, organism-based. Summed up: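 Rat blood pressure assay (Regoli et al.); agonist activity read as the mmHg rise in blood pressure after a 1 μg intravenous bolus of compound.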
The test system of experiment [7] is Rattus norvegicus. The experiment in a line: Residual ANG II-like antagonist activity, ID50 was measured in vivo, in the rat blood pressure assay; Partial angonist. The class given is functional, organism-based. Particulars: filed as partial agonist.
For experiment [8], the species on record is Oryctolagus cuniculus. The experiment in a line: Antagonist activity pA2, was measured in the in vitro rabbit aorta strip assay. The experiment is classed as functional. Particulars: read-out: pA2 (converted). Summed up: as §1
The subject of experiment [9] is Rattus norvegicus. The experiment in a line: Residual ANG II-like antagonist activity, ID50 was measured in vivo, in the rat blood pressure assay; + means slight antagonist effect. Particulars: filed as antagonist. The experiment is classed as functional, organism-based.

Consider seven compounds from ChEMBL document CHEMBL1124503, “The role of position 4 in angiotensin II antagonism: a structure-activity study” (J Med Chem, 1989).

Where a SMILES comes first, the peptide text is derived from it. [ ]: non-standard residue; d: D form. Phe(4-NO2) = N[C@@H](Cc1ccc([N+](=O)[O-])cc1)C(=O)O; Phe(4-F) = N[C@@H](Cc1ccc(F)cc1)C(=O)O; Phe(4-I) = N[C@@H](Cc1ccc(I)cc1)C(=O)O; Sar = CNCC(=O)O Some results are limits rather than exact numbers.

Turning to `CC[C@H](C)[C@H](NC(=O)[C@H](Cc1ccc([N+](=O)[O-])cc1)NC(=O)[C@@H](NC(=O)[C@H](CCCN=C(N)N)NC(=O)CNC)C(C)C)C(=O)N[C@@H](Cc1c[nH]cn1)C(=O)N1CCC[C@H]1C(=O)N[C@@H](Cc1ccccc1)C(=O)O` (H-[Sar]RV[Phe(4-NO2)]IHPF-OH), in the experiment listed under Oryctolagus cuniculus [1], the Activity entry is given as “mixed agonist-antagonist effects seen above 100n g/mL”. Besides, the pA2 entry in the experiment listed under Oryctolagus cuniculus [2] is recorded as “mixed agonist-antagonist effects seen above 100n g/mL”.

As for `CCOc1ccc(C[C@H](NC(=O)[C@@H](NC(=O)[C@H](CCCN=C(N)N)NC(=O)CNC)C(C)C)C(=O)N[C@H](C(=O)N[C@@H](Cc2c[nH]cn2)C(=O)N2CCC[C@H]2C(=O)N[C@@H](Cc2ccccc2)C(=O)O)[C@@H](C)CC)cc1`, in the experiment filed under Rattus norvegicus [3], the Kb is greater than 1000 nM. The compound further registered an ID50 in the experiment with Rattus norvegicus [4] of 150 ng min-1 rat-1. For the same compound, the Activity in [5] amounted to 0.1%. The Blood pressure in experiment [6] is 2.5 mmHg.

In the case of `CC[C@H](C)[C@H](NC(=O)[C@@H]1CCCN1C(=O)[C@H](Cc1c[nH]cn1)NC(=O)[C@@H](NC(=O)[C@H](Cc1ccc(O)cc1)NC(=O)[C@@H](NC(=O)[C@H](CCCN=C(N)N)NC(=O)[C@@H](N)CC(=O)O)C(C)C)[C@@H](C)CC)C(=O)O`, the Kb in the experiment filed under Rattus norvegicus [3] is 5.01 nM.

H-DRVYIHPC-OH: in the experiment listed under Rattus norvegicus [3], the Kb was 6.03 nM.

Take `CC[C@H](C)[C@H](NC(=O)[C@H](Cc1ccc(F)cc1)NC(=O)[C@@H](NC(=O)[C@H](CCCN=C(N)N)NC(=O)[C@@H](N)CC(=O)O)C(C)C)C(=O)N[C@@H](Cc1c[nH]cn1)C(=O)N1CCC[C@H]1C(=O)N[C@@H](Cc1ccccc1)C(=O)O` (H-DRV[Phe(4-F)]IHPF-OH): the Kb in the experiment listed under Rattus norvegicus [3] is 501 nM.

`CC[C@H](C)[C@H](NC(=O)[C@H](Cc1ccc(I)cc1)NC(=O)[C@@H](NC(=O)[C@H](CCCN=C(N)N)NC(=O)CNC)C(C)C)C(=O)N[C@@H](Cc1c[nH]cn1)C(=O)N1CCC[C@H]1C(=O)N[C@@H](Cc1ccccc1)C(=O)O` (H-[Sar]RV[Phe(4-I)]IHPF-OH): the ID50 entry in the experiment on Rattus norvegicus [7] was “Partial agonist”. The compound also registered an Activity in [5] of 0%. The Kb in the experiment filed under Oryctolagus cuniculus [8] is 251 nM. In experiment [6], the Blood pressure came out at 80 mmHg.

As to H-DRVFIHPF-OH, in [5], the Activity worked out at 11%. For the same compound, in the experiment on Rattus norvegicus [9], the ID50 result is reported as “Partial antagonist”. Moreover, the Blood pressure in experiment [6] came out at 20 mmHg.
